Data: ChEMBL document CHEMBL1149289, “Synthesis and antibacterial activity of new poly-S-lysine-porphyrin conjugates” (J Med Chem, 2004)

Key:
Format in all cases: ADME, organism-based
Details in all cases: in vivo
Escherichia coli = assay: Drug uptake per mg of protein in Escherichia coli O4 at 0.1 uM after 10 mins
Procedure, shortened: (§1)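 Washed stationary-phase bacteria in PBS (10^8 to 10^9 cells/mL; OD650 ca. 0.7) incubated 10 min in the dark at room temperature with photosensitizer. Cells were then centrifuged, supernatant removed, and pellet digested in 2% aqueous SDS. Porphyrin measured by spectrofluorimetry, cell protein by modified Lowry with BSA standard; uptake expressed as nmol photosensitizer per mg cell protein.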

Staphylococcus aureus [1] = assay: Drug uptake per mg of protein in Staphylococcus aureus ATCC 25923 at 0.1 uM after 10 mins; procedure, shortened: as §1
Staphylococcus aureus [2] = assay: Drug uptake per mg of protein in methicillin-resistant Staphylococcus aureus 110 at 0.1 uM after 10 mins
Procedure, shortened: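 Bacterial suspensions (10^8 to 10^9 cells/mL in PBS) were incubated with porphyrin for 10 min in the dark at room temperature, then centrifuged. The pellet was digested in 2% aqueous SDS. Porphyrin was quantified by spectrofluorimetry and cell protein by modified Lowry assay (BSA standard). Uptake is given as nmol per mg cell protein.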

Question: What does the source list for `O=C(O)c1ccc(-c2c3nc(c(-c4ccncc4)c4ccc([nH]4)c(-c4ccncc4)c4nc(c(-c5ccncc5)c5ccc2[nH]5)C=C4)C=C3)cc1` [PORPHIRIN]?
Answer: Drug uptake (Escherichia coli): 1.2 nmol/mg; Drug uptake (Staphylococcus aureus [1]): 1.54 nmol/mg; Drug uptake (Staphylococcus aureus [2]): 1.5 nmol/mg
